Source: paper PMC12377326 (RSC Advances, 2025)
Values joined by “and” are separate entries in the source; they are usually repeats but may differ in a detail not shown here. Equal values may be shown once.

Assays:
hCA II = hCA II (Homo sapiens, UniProt P00918); assay: hCA II counterscreen; format: biochemical; conditions: for S II = (IC50 hCA II, nM)/(IC50 hCA IX, nM): selectivity for CA IX over CA II
In short: (§1)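 Recombinant human enzymes, >95% pure: hCA I (Ala2–Phe261) for line 1 and hCA II (Ser2–Lys260) for line 2. Run under the same conditions as the hCA IX assay at 25 °C. IC50 is the mean ± SD, n = 3. Where solubility prevented a full titration, IC50 was extrapolated from the linear range of the curve. Selectivity index = IC50 (hCA I or hCA II, nM)/IC50 (hCA IX, nM).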

hCA I = hCA I (Homo sapiens, UniProt P00915); assay: hCA I counterscreen; format: biochemical; conditions: for S I = (IC50 hCA I, nM)/(IC50 hCA IX, nM): selectivity for CA IX over CA I
In short: as §1

hCA IX [1] = biological target: T1, hCA IX (Homo sapiens, UniProt Q16790); assay: Steady-state CO2-hydrase enzyme kinetics; format: biochemical; conditions: Lineweaver–Burk and Michaelis–Menten plots; unchanged Km, reduced Vmax
hCA IX [2] = biological target: T1, hCA IX; assay: biochemical; conditions: stopped-flow CO2-hydrase assay

hCA I, sequence (P00915 2-261): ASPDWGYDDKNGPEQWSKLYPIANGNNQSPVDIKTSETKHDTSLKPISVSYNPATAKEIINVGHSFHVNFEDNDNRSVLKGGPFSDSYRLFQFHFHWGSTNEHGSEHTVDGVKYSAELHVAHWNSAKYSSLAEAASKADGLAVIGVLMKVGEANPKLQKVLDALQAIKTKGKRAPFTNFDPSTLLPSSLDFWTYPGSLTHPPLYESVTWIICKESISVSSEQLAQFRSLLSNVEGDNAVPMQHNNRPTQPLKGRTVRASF

Row | SMILES | IC50 (hCA II) [nM] | S II = (IC50 hCA II, nM)/(IC50 hCA IX, nM) (hCA II) | S II = (IC50 hCA II, nM)/(IC50 hCA IX, nM) (hCA II; listed as palustric) | IC50 (hCA I) [nM] | S I = (IC50 hCA I, nM)/(IC50 hCA IX, nM) (hCA I) | S I = (IC50 hCA I, nM)/(IC50 hCA IX, nM) (hCA I; listed as palustric) | mode of inhibition (hCA IX [1]) | IC50 (hCA IX [2]; IC50 CA IX (printed in μM), mean ± SD) [µM] | IC50 (hCA IX [2]; IC50 hCA IX, pH 7.4, 25 °C, mean ± SD (n = 3)) [µM] | S II = (IC50 hCA II, nM)/(IC50 hCA IX, nM) (hCA II; listed as pimaric) | S I = (IC50 hCA I, nM)/(IC50 hCA IX, nM) (hCA I; listed as pimaric)
1 | CC(C)C1=CC2=C(CC1)[C@@]1(C)CCC[C@@](C)(C(=O)O)[C@@H]1CC2 [Palustric acid, palustric acid] | 1450 ± 120 | 5.0 | ≈ 5 | 2250 ± 200 | 7.8 | ≈ 8 | non-competitive |  |  |  | 
2 | CC(C)C1=CC[C@H]2C(=C1)CC[C@@H]1[C@]2(C)CCC[C@@]1(C)C(=O)O [Levopimaric acid, levopimaric acid] | 680 ± 50 | 4.6 |  | 1500 ± 120 | 10 and 10.2 |  | non-competitive |  |  |  | 
3 | C=C[C@@]1(C)C=C2CC[C@@H]3[C@](C)(CCC[C@@]3(C)C(=O)O)[C@H]2CC1 [Pimaric acid, pimaric acid] | 1620 ± 130 | 4.8 |  | 2700 ± 250 | 7.9 |  | non-competitive | 0.341 ± 0.0064 | 0.341 ± 0.00637 | ≈ 5 | ≈ 8
